Measured values of several laboratories.
Each line is one published result; the experiments were not run side by side.
PIK3CA: Phosphatidylinositol 4,5-bisphosphate 3-kinase catalytic subunit alpha isoform (PIK3CA, Homo sapiens, UniProt P42336)
T1R2/T1R3: T1R2/T1R3 (Homo sapiens, UniProt Q7RTX0+Q8TE23)
FOLH1: Glutamate carboxypeptidase 2 (FOLH1, Homo sapiens, UniProt Q04609)

COc1cc(N=C2C(=O)N(Cc3ccccc3)c3ccccc32)cc(OC)c1  IC50 (Phosphatidylinositol 4,5-bisphosphate 3-kinase catalytic subunit beta isoform (PIK3CB, Homo sapiens, UniProt P42338); enzyme activity; inhibitor; ADP detection): 0.038 µM
CN(C)C(=O)c1cc2cnc(Nc3cccc4c(=O)cc(N5CCOCC5)oc34)nc2n1C1CCCC1  IC50 (PIK3CA; enzyme activity; inhibitor; radiometric): > 10 µM
OC[C@H]1O[C@H](O[C@]2(CCl)O[C@H](CCl)[C@@H](O)[C@@H]2O)[C@H](O)[C@@H](O)[C@H]1Cl  EC50 (T1R2/T1R3; calcium signal; agonist): 232 µM
CCc1ccc(N=C2C(=O)Nc3ccccc32)cc1  IC50 (PIK3CA; enzyme activity; inhibitor; ADP detection): 0.098 µM
CN(C)C(=O)c1cc2cnc(Nc3ccc(-c4cccc5c(=O)cc(N6CCOCC6)oc45)cc3)nc2n1C1CCCC1  IC50 (PIK3CA; enzyme activity; inhibitor; radiometric): 0.472 µM
O=C1C(=Nc2ccc(Cl)cc2Br)c2ccccc2N1Cc1ccc(Br)cc1  IC50 (PIK3CA; enzyme activity; inhibitor; ADP detection): 0.0434 µM
CC[C@H](C)[C@H](NC(=O)[C@H](Cc1nc2ccccc2s1)NC(=O)CCC(=O)O)C(=O)N[C@H]1CCc2cccc3c2N(C1=O)[C@H](C(=O)NCc1cn[nH]n1)C3  Ki (Granzyme B (GZMB, Homo sapiens, UniProt P10144); enzyme activity; inhibitor; fluorescence): 0.0378 µM
CC1(C)CN(CCCCC(=O)N[C@H](Cc2ccccc2)C(=O)N[C@H](Cc2ccccc2)C(=O)N[C@@H](CCCCNC(=O)CCCCCCC(=O)NCCCC[C@H](NC(=O)N[C@@H](CCC(=O)O)C(=O)O)C(=O)O)C(=O)O)CC[N]2CC(C)(C)[S][Tc]2(=[O])[S]1 (stereo partly shown)  Kd (FOLH1; binding; radioligand): 0.0155 µM
O=C1C(=Nc2ccc(Cl)cc2)c2ccccc2N1Cc1ccc(Br)cc1  IC50 (PIK3CA; enzyme activity; inhibitor; ADP detection): 0.0298 µM
CC1(C)CN(CCCCC(=O)N[C@@H](CCC(=O)O)C(=O)N[C@@H](CCC(=O)O)C(=O)N[C@H](CCCCNC(=O)CCCCCCC(=O)NCCCC[C@H](NC(=O)N[C@@H](CCC(=O)O)C(=O)O)C(=O)O)C(=O)O)CC[N]2CC(C)(C)[S][Tc]2(=[O])[S]1 (stereo partly shown)  Kd (FOLH1; binding; radioligand): 0.0061 µM
CN(C)C(=O)c1cc2cnc(Nc3cc(C(F)(F)F)c(-c4cccc5c(=O)cc(N6CCOCC6)oc45)cn3)nc2n1C1CCCC1  IC50 (PIK3CA; enzyme activity; inhibitor; radiometric): > 10 µM
O=S(=O)(O)NC1CCCCC1  EC50 (T1R2/T1R3; calcium signal; agonist): 2750 µM
CC1(C)CN(CCCCC(=O)N[C@@H](CCCCNC(=O)CCCCCCC(=O)NCCCC[C@H](NC(=O)N[C@@H](CCC(=O)O)C(=O)O)C(=O)O)C(=O)O)CC[N]2CC(C)(C)[S][Tc]2(=[O])[S]1 (stereo partly shown)  Kd (FOLH1; binding; radioligand): 0.0144 µM
